Tests used:
HOS = test: Cytotoxicity against HOS cells assessed as reduction in ATP level after 48 hrs by luciferase reporter gene assay; format: cell-based; conditions: human
Outline: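 HOS cells in DMEM with 5% FBS and 5% newborn calf serum, seeded 4000 per well the day before, exposed to compound for 48 h at 37 °C. Cells lysed and ATP measured with a luciferase (ATPlite) read-out. Signal normalized to untreated cells; CC50 from regression fit.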

[1] = target: T1, Human immunodeficiency virus type 1 integrase (Human immunodeficiency virus 1, UniProt Q7ZJM1); test: Inhibition of HIV-1 integrase-mediated strand transfer activity using [32P]-labeled oligonucleotide as substrate after 2 hrs by densitometric analysis
Outline: (§1)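 400 nM integrase with 20 nM [γ-32P]-labeled DNA in 50 mM MOPS pH 7.2, 7.5 mM MgCl2, 14 mM 2-mercaptoethanol; compounds in DMSO. The substrate for 3′-processing was 21T/21B duplex, and for strand transfer the precleaved 19T/21B duplex. Reactions ran 2 h at 37 °C and were quenched with formamide/SDS loading buffer.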

[2] = target: T1, Human immunodeficiency virus type 1 integrase; test: Inhibition of HIV-1 integrase-mediated 3'-processing activity using [32P]-labeled oligonucleotide as substrate after 2 hrs by densitometric analysis; outline: as §1
[3] = Selectivity index, ratio of CC50 for HOS cells to EC50 for wild-type Human immunodeficiency virus 1
[4] = system: Human immunodeficiency virus 1; test: Antiviral activity against Human immunodeficiency virus 1 harboring integrase G140S/Q148H double mutant infected in HOS cells preincubated for 3 hrs followed by viral infection measured after 48 hrs by luciferase reporter gene assay; format: functional, organism-based; conditions: Human immunodeficiency virus 1, HOS
Outline: (§2)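 VSV-g-pseudotyped single-round HIV-1 luciferase vector (pNLNgoMIVR-ΔLUC; IN mutants made by site-directed mutagenesis), produced by 293T transfection. HOS cells seeded the day before, given compound over 10 μM to 0.0005 μM (11 serial dilutions), 3 h at 37 °C, then virus added; 48 h at 37 °C. Luciferase read-out normalized to no-compound infectivity; EC50 from regression fit.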

[5] = system: Human immunodeficiency virus 1; test: Antiviral activity against Human immunodeficiency virus 1 harboring integrase N155H mutant infected in HOS cells preincubated for 3 hrs followed by viral infection measured after 48 hrs by luciferase reporter gene assay; format: functional, organism-based; conditions: Human immunodeficiency virus 1, HOS; outline: as §2
[6] = system: Human immunodeficiency virus 1; test: Antiviral activity against Human immunodeficiency virus 1 harboring integrase Y143R mutant infected in HOS cells preincubated for 3 hrs followed by viral infection measured after 48 hrs by luciferase reporter gene assay; format: functional, organism-based; conditions: Human immunodeficiency virus 1, HOS; outline: as §2
[7] = system: Human immunodeficiency virus 1; test: Antiviral activity against wild-type Human immunodeficiency virus 1 infected in HOS cells preincubated for 3 hrs followed by viral infection measured after 48 hrs by luciferase reporter gene assay; format: functional, organism-based; conditions: Human immunodeficiency virus 1, HOS; outline: as §2
[8] = system: Human immunodeficiency virus 1; test: Ratio of raltegravir EC50 to compound EC50 for Human immunodeficiency virus 1 harboring integrase E138K/Q148K double mutant; format: functional
Outline: (§3)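 VSV-g-pseudotyped single-round HIV-1 luciferase vectors, produced in 293T cells, carrying WT or site-directed mutant IN (G118R, Y143R, N155H, G140S+Q148H, E138K+Q148K). HOS cells were pretreated 3 h at 37 °C with compound (10 μM to 0.0005 μM, 11 serial dilutions), infected, and incubated 48 h. Luciferase signal was normalized to no-compound infectivity, and EC50 was taken from regression fit. Ratios were formed from these EC50s.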

[9] = system: Human immunodeficiency virus 1; test: Ratio of raltegravir EC50 to compound EC50 for Human immunodeficiency virus 1 harboring integrase G140S/Q148H double mutant; format: functional; outline: as §3
[10] = system: Human immunodeficiency virus 1; test: Ratio of raltegravir EC50 to compound EC50 for Human immunodeficiency virus 1 harboring integrase Y143R mutant; format: functional; outline: as §3
[11] = system: Human immunodeficiency virus 1; test: Ratio of raltegravir EC50 to compound EC50 for Human immunodeficiency virus 1 harboring integrase N155H mutant; format: functional; outline: as §3
[12] = system: Human immunodeficiency virus 1; test: Ratio of EC50 for Human immunodeficiency virus 1 harboring integrase G118R mutant to EC50 for wild-type Human immunodeficiency virus 1; format: functional; outline: as §3
[13] = system: Human immunodeficiency virus 1; test: Ratio of EC50 for Human immunodeficiency virus 1 harboring integrase N155H mutant to EC50 for wild-type Human immunodeficiency virus 1; format: functional

T1 sequence (Q7ZJM1 whole entry): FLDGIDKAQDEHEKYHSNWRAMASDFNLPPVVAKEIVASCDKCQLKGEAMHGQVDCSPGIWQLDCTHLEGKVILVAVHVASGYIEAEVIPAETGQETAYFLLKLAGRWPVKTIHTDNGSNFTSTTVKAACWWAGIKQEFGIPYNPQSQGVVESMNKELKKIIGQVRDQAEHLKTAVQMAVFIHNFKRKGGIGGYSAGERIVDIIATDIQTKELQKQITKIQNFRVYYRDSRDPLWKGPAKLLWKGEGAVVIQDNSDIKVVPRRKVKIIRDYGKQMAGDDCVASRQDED

SMILES | CC50 (HOS) | IC50 [1] | IC50 [2] | selectivity ratio [3] | EC50 [5] | EC50 [6] | EC50 [7] | other results
Cc1nnc(C(=O)NC(C)(C)c2nc(C(=O)NCc3ccc(F)cc3)c(O)c(=O)n2C)o1 | > 100000 nM |  |  |  |  |  |  | 
O=C(NCc1ccc(F)cc1F)c1cc2ccccc2n(O)c1=O |  | 19700 nM | > 333000 nM |  |  |  |  | 
COc1cccc2cc(C(=O)NCc3ccc(F)cc3F)c(=O)n(O)c12 |  | > 333000 nM | > 333000 nM |  |  |  |  | 
O=C(NCc1ccc(F)c(Cl)c1)c1c(O)c2cccnc2n(O)c1=O | 102000 nM | 27 nM | 4700 nM | 2910 | 148 nM | 54 nM | 35 nM | EC50 [4]: 489 nM
O=C(NCc1ccc(F)c(F)c1)c1c(O)c2cccnc2n(O)c1=O | 192000 nM | 40 nM | 3600 nM | 9600 | 189 nM | 45 nM | 20 nM | EC50 [4]: 507 nM
O=C(NCc1ccc(F)cc1F)c1c(O)c2cccnc2n(O)c1=O | 137000 nM | 55 nM | 1200 nM | 22100 | 31 nM | 11 nM | 6.2 nM | Ratio EC50 [8]: 10; Ratio EC50 [9]: 10; Ratio EC50 [10]: 10; Ratio EC50 [11]: 10; Ratio EC50 [12]: 6; Ratio EC50 [13]: 5; EC50 [4]: 308 nM
O=C(NCc1ccc(F)c(Cl)c1)c1c(O)c2cccnc2[nH]c1=O |  | 7800 nM | 125000 nM |  |  |  |  | 
O=C(NCc1ccc(F)c(F)c1)c1c(O)c2cccnc2[nH]c1=O |  | 8100 nM | 93000 nM |  |  |  |  | 
O=C(NCc1ccc(F)cc1F)c1c(O)c2cccnc2[nH]c1=O |  | 7100 nM | > 333000 nM |  |  |  |  | 
O=C(NCc1ccc(F)c(Cl)c1)c1cc2cccc(O)c2n(O)c1=O |  | 530 nM | 17000 nM |  |  |  |  | 
O=C(NCc1ccc(F)c(F)c1)c1cc2cccc(O)c2n(O)c1=O |  | 780 nM | 24000 nM |  |  |  |  | 
O=C(NCc1ccc(F)cc1F)c1cc2cccc(O)c2n(O)c1=O |  | 18000 nM | 43000 nM |  |  |  |  | 
O=C(NCc1ccc(F)c(Cl)c1)c1cc2cccnc2n(O)c1=O | > 250000 nM | 14 nM | 9400 nM | > 6580 | 90 nM | 34 nM | 38 nM | 
O=C(NCc1ccc(F)c(F)c1)c1cc2cccnc2n(O)c1=O | > 250000 nM | 17 nM | 13600 nM | > 4030 | 2200 nM | 40 nM | 62 nM | 
O=C(NCc1ccc(F)cc1F)c1cc2cccnc2n(O)c1=O | > 250000 nM | 41 nM | 6100 nM | > 49000 | 134 nM |  | 5.1 nM | Ratio EC50 [13]: 26; EC50 [4]: 438 nM

From ChEMBL document CHEMBL3124837, “Bicyclic 1-hydroxy-2-oxo-1,2-dihydropyridine-3-carboxamide-containing HIV-1 integrase inhibitors having high antiviral potency against cells harboring raltegravir-resistant integrase mutants” (J Med Chem, 2014)
